ChEMBL document CHEMBL1127318, “Hypoxia-selective antitumor agents. 8. Bis(nitroimidazolyl)alkanecarboxamides: a new class of hypoxia-selective cytotoxins and hypoxic cell radiosensitisers” (J Med Chem, 1994)

Legend:
CHO-AA8 [1] = test: (§1) Compound concentration required to reduce cell survival to 10% of control values under hypoxic condition; type: cell-based, Cricetulus griseus; settings: chinese hamster
In short: (§2)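 Chinese hamster AA8 cells at plateau phase, 10⁶/mL, in magnetically stirred 10-mL suspensions. Gassed continuously with 5% CO₂ in N₂ (hypoxic) or in air (aerobic); cells and drug preequilibrated under the gas for 60 min. Clonogenic plating efficiency read every 0.5–1 h for up to 8 h at several drug concentrations. Concentration × time for 10% survival (CT10) estimated at each concentration.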

CHO-AA8 [2] = test: Average intracellular compound concentration where the sensitizer enhancement ratio (SER)=1.6 under hypoxia; type: functional, Cricetulus griseus
In short: (§3)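 Hypoxic stirred AA8 suspensions (10⁷ cells) incubated 30 min at the C1.6 concentration. Cells and supernatant separated by centrifugation and extracted into MeCN. Drug measured by C18 HPLC with formate pH 4.5/MeCN gradient, absorbance 320 nm. Values corrected for recovery using spiked medium or lysed pellets. Mean intracellular concentration calculated assuming 11.6 µL cell water and 1.1 µL pellet extracellular water per 10⁷ cells.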

CHO-AA8 [3] = test: Average intracellular compound concentration where the hypoxia sensitizer enhancement ratio (SER)=1.6; type: functional, Cricetulus griseus; in short: as §3
[4] = The ratio of aerobic CT10 to hypoxic CT10; type: functional
In short: (§4)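 Clonogenic assay on stirred plateau-phase AA8 suspensions (10⁶/mL), gassed with 5% CO₂ in air or in N₂ after 60 min preequilibration. Survival sampled every 0.5–1 h up to 8 h at several drug concentrations. CT10 taken at each concentration. Interpolated aerobic CT10 divided by hypoxic CT10 at the same time; ranges cover 1–8 h exposure.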

CHO-AA8 [5] = test: Concentration required to reduce AA8 cell numbers to 50% of controls in a growth inhibition microassay; type: functional, cell-based; settings: Cricetulus griseus
In short: (§5)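 Cells kept as log-phase monolayers in antibiotic-free Alpha MEM with 10% heat-inactivated FCS. Per well: 200 AA8, 300 UV4, 50 EMT6 or 1000 FME cells. Drug added 24 h after seeding and removed after 18 h. Cell mass (protein, methylene blue absorbance) read 72–78 h after washout. IC50 = concentration giving 50% of the mean of eight controls on the same plate.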

UV4 = test: Aerobic cytotoxicity against UV4 cells in a growth inhibition microassay; type: functional, Cricetulus griseus; in short: as §5
EMT6 = test: Aerobic cytotoxicity against murine mammary carcinoma EMT6 cells in a growth inhibition microassay; type: functional, Mus musculus; in short: as §5
FME = test: Aerobic cytotoxicity against human melanoma FME cells in a growth inhibition microassay; type: functional; in short: as §5
[6] = (§6) In vitro therapeutic index (aerobic IC50 / hypoxic C1.6); type: cell-based, Cricetulus griseus; settings: chinese hamster, CHO-AA8 cells; read-out: TI
In short: (§7)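 Hypoxic C1.6: stirred AA8 gassed with 5% CO₂/N₂ 60 min, drug 30 min, ⁶⁰Co irradiation at 37 °C (~2 Gy/min). D10 from linear-quadratic fit; concentration giving SER 1.6 interpolated. Index = IC50/C1.6.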

[7] = Ratio of mean intracellular to extracellular compound concentration determined under hypoxic conditions 30 mins after exposure to compound at C1.6 concentration; type: functional, cell-based
In short: (§8)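 AA8 suspension (10⁷ cells) made hypoxic with 5% CO₂ in N₂, exposed 30 min at 37 °C to drug at the C1.6. Supernatant and lysed pellet extracted in MeCN. Assayed by C18 HPLC (formate pH 4.5/MeCN gradient, 320 nm), corrected for spiked recoveries. Intracellular level from 11.6 µL cell water/10⁷ cells, with [¹⁴C]sucrose and ³H₂O spaces. Result expressed as Ci/Ce.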

[8] = Ratio of mean intracellular to extracellular compound concentration determined under hypoxic condition.; type: functional, cell-based; in short: as §8
[9] = The ratio of aerobic CT10 to hypoxic CT10.; type: functional; in short: as §4
CHO-AA8 [10] = test: Compound concentration at which sensitizer enhancement ratio =1.6 under hypoxia.; type: functional, Cricetulus griseus
In short: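 Stirred AA8 suspensions gassed 60 min with 5% CO2 in N2. Drug added 30 min before ⁶⁰Co irradiation at 37 °C (ca. 2 Gy/min, typically 6 Gy steps). Clonogenic survival taken against unirradiated cells from the same culture. Linear-quadratic fit gives D10; SER = D10 without/with drug, determined over a range of concentrations to estimate C1.6. Only concentrations with minimal drug toxicity during irradiation were used.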

CHO-AA8 [11] = test: Average intracellular compound concentration when the hypoxic SER=1.6.; type: functional, Cricetulus griseus; in short: as §3
[12] = Partition coefficient (logP); type: physicochemical; settings: octanol/water
In short: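 log P octanol computed with CLOGP rather than measured.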

CHO-AA8 [13] = test: Compound concentration required to reduce cell survival to 10% of control values under hypoxic condition.; type: cell-based, Cricetulus griseus; settings: chinese hamster; in short: as §2
CHO-AA8 [14] = test: Average intracellular compound concentration when the hypoxic SER=1.6; type: functional, Cricetulus griseus; in short: as §3
CHO-AA8 [15] = test: as §6; type: functional, Cricetulus griseus
In short: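 C1.6 is the concentration giving SER 1.6 in hypoxic stirred AA8 suspensions exposed to drug for 30 min before ⁶⁰Co irradiation at 37 °C.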

[16] = as §6; type: functional; in short: as §7
CHO-AA8 [17] = test: as §1; type: functional, Cricetulus griseus
In short: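 Plateau-phase AA8 cells (10⁶/mL) in magnetically stirred 10-mL cultures, gassed continuously with N2 plus 5% CO2. Cells and drug pre-equilibrated 60 min. Clonogenic plating every 0.5–1 h for up to 8 h at several concentrations. CT10 (concentration × time for 10% survival) estimated at each concentration.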

| SMILES | CT10 (CHO-AA8 [1]) | C1.6 (CHO-AA8 [2]) | C1.6 (CHO-AA8 [3]) | Ratio [4] | IC50 (CHO-AA8 [5]) | Hypersensitivity factor (UV4) | Hypersensitivity factor (EMT6) | Hypersensitivity factor (FME) | selectivity ratio [6] | Uptake ratio [7] | Uptake ratio [8] | Ratio [9] | C1.6 (CHO-AA8 [10]) | C1.6 (CHO-AA8 [11]) | logP [12] | CT10 (CHO-AA8 [13]) | C1.6 (CHO-AA8 [14]) | TI (CHO-AA8 [15]) | TI [16] | CT10 (CHO-AA8 [17]) |
| --- | --- | --- | --- | --- | --- | --- | --- | --- | --- | --- | --- | --- | --- | --- | --- | --- | --- | --- | --- | --- |
| Cc1ncc([N+](=O)[O-])n1CCO [METRONIDAZOLE] | 100 mM-hr | 13.3 mM | 17.3 mM | 5 | 23 mM | 1 | 1 | 1 | 1.7 | 1.3 |  |  |  |  |  |  |  |  |  |  |
| Cc1ncc([N+](=O)[O-])n1CCNC(=O)Cn1c([N+](=O)[O-])cnc1C |  |  |  |  | 7.7 mM | 1 | 4.4 | 2.3 | 2.8 |  | 1.5 | 2 | 2.7 mM | 4.1 mM | -0.76 | 50 mM-hr |  |  |  |  |
| O=C(CCCn1ccnc1[N+](=O)[O-])NCCn1cnc([N+](=O)[O-])c1 | > 15 mM-hr |  |  |  |  |  |  |  | < 1.6 |  |  |  | >1.1 mM | >0.36 mM | -1.55 |  |  |  |  |  |
| Cc1ncc([N+](=O)[O-])n1CCNC(=O)Cn1ccnc1[N+](=O)[O-] | 11 mM-hr |  |  |  | 4.7 mM | 1 | 2.2 | 2.1 | 4.3 |  | 0.5 | 2.4 | 1.08 mM | 0.54 mM | -1.03 |  |  |  |  |  |
| O=C(CCCn1ccnc1[N+](=O)[O-])NCCn1ccnc1[N+](=O)[O-] | 3.4 mM-hr |  |  |  |  |  |  |  | 1.7 |  | 0.5 | > 6 | 1.54 mM |  | -1.55 |  | 0.77 mM |  |  |  |
| Cc1ncc([N+](=O)[O-])n1CCNC(=O)CCCCn1ccnc1[N+](=O)[O-] | 6 mM-hr |  |  |  | 3.8 mM | 1.2 | 1.7 | 3.5 | 4 |  | 0.52 | > 7 | 0.93 mM | 0.48 mM | -0.79 |  |  |  |  |  |
| O=C(CCCn1ccnc1[N+](=O)[O-])NCCn1cncc1[N+](=O)[O-] | 0.8 mM-hr |  |  |  | > 4.2 mM |  | >1.7 | >2.1 | > 4.7 |  | 0.3 | > 30 | 0.9 mM | 0.27 mM | -1.55 |  |  |  |  |  |
| O=[N+]([O-])c1nccn1CC(O)CNCCBr (centres undefined) | 0.18 mM-hr |  |  |  | 0.15 mM | 5.9 | 1.6 | 1 |  |  |  | 20 | 0.13 mM |  |  |  |  | 1.1 |  |  |
| O=C(CCn1ccnc1[N+](=O)[O-])NCCCn1ccnc1[N+](=O)[O-] | 2.5 mM-hr |  |  |  | 6.1 mM | 1.2 | 3.5 | 3.9 |  |  |  | 6.5 |  |  | -1.55 |  |  |  |  |  |
| Cc1ncc([N+](=O)[O-])n1CCNC(=O)CCCn1ccnc1[N+](=O)[O-] | 0.37 mM-hr |  |  |  | 7.2 mM | 1.4 | 1.3 | 4.6 | 11 |  | 0.33 | 8 | 0.63 mM | 0.21 mM | -1.28 |  |  |  |  |  |
| COCC(O)Cn1ccnc1[N+](=O)[O-] (centres undefined) [MISONIDAZOLE] |  | 0.43 mM | 0.4 mM |  |  | 1.4 | 3.6 | 1.9 |  | 0.9 |  | 25 |  |  |  | 8.3 mM-hr |  |  | 28 |  |
| O=C(CCCn1ccnc1[N+](=O)[O-])NCCn1ccnc1 |  | 4 mM | 1.32 mM |  | 24 mM | 1.3 | 4.2 | 3 |  | 0.33 |  | 8 |  |  | 1.32 | 26 mM-hr |  |  | 6 |  |
| Cc1ncc([N+](=O)[O-])n1CCNC(=O)CCn1ccnc1[N+](=O)[O-] | 12 mM-hr |  |  |  | 5.5 mM | 0.9 | 2.5 | 2.9 | 7.9 |  | 0.6 | > 7 | 0.7 mM | 0.42 mM | -0.99 |  |  |  |  |  |
| Cc1ncc([N+](=O)[O-])n1CCNC(=O)CCCCCn1ccnc1[N+](=O)[O-] |  |  |  |  |  |  |  |  | 1.2 |  | 0.55 | > 17 | 0.65 mM | 0.36 mM | -0.22 |  |  |  |  | 1.5 mM-hr |
